A selection: hits, their analogues and other compounds. The true share with any hit is near 1.8%.
LMPTP inh = blocks human LMPTP phosphatase; P24666; hit rate 0.22% among 360,000; inhibition, % at 20 µM; recombinant LMPTP-A, OMFP fluorogenic substrate, fluorescence intensity;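 active = compounds that cut the enzyme signal by at least half of the control window in the single-dose screen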
Target sequence (P24666 whole entry, looked up): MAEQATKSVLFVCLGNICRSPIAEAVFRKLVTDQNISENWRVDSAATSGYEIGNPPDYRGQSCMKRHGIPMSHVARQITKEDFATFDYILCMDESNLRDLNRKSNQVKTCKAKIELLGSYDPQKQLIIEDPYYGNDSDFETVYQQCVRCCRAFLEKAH
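Assay system: LMPTP-A, protein tyrosine phosphatase of low molecular weight / Medium: pH 6.0 Bis-Tris buffer with DTT and Triton X-100 / Schedule: 50 min enzyme reaction at room temperature, protected from light / Measured by: endpoint fluorescence intensity from OMFP dephosphorylation / Read-out basis: % inhibition relative to no-enzyme and uninhibited control wells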
Scp-1 inhibitor = Scp-1 (human) phosphatase inhibition | Q9GZU7 | inhibition, % at 20 µM | hit rate 0.88% among 340,000 | Recombinant Scp1, phosphopeptide, malachite green phosphate absorbance;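 active = inhibition above about 50% at 20 µM, limit read from the data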
Target sequence (Q9GZU7 76-261 limits assumed): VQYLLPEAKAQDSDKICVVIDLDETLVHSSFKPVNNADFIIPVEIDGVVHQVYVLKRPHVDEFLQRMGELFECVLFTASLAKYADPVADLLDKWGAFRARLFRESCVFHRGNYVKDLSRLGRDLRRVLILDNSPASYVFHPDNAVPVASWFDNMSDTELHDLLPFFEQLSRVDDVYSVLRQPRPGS
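assay system = SCP-1 phosphatase catalytic domain, residues 76-261 | buffer or medium = 50 mM Tris acetate pH 5.5, 0.005% Tween-20, 10 mM MgCl2 | incubation = enzyme reaction 45 min at room temperature, colour 5 min, stabilisation 30 min | signal = Phosphate-binding colour reagent, absorbance read at 630 nm | measure = % inhibition at 20 µM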
SUMO1-SIM PPI = SUMO1-SIM interaction modulation. SUMO1 binding to a labelled peptide, TR-FRET, 1 h. hit rate 0.33% among 360,000. inhibition, % at 20 µM. AID 602429; in the data active = inhibition above about 37%
Target sequence (P63165 whole entry, looked up): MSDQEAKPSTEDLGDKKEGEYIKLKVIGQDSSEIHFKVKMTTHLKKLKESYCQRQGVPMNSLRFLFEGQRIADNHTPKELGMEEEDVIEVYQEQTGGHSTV
DNMT1 inh = blocks human DNA methyltransferase DNMT1. P26358. DNMT1 molecular beacon, Hinp1I cleavage, fluorescence. inhibition (reported as % activation of signal), % at 10 µM. hit rate 0.83% among 360,000. AID 588458; in the data active = inhibition above about 50%
STEP block = blocks human striatal-enriched tyrosine phosphatase; P54829; recombinant STEP, OMFP fluorogenic substrate, fluorescence; inhibition, % at 20 µM; hit rate 0.25% among 360,000; AID 588621;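 active = inhibition at 20 µM, scaled per plate between control wells, above about 37%, limit read from the data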
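Material: STEP (striatal-enriched tyrosine phosphatase) enzyme, cell-free | Medium: 50 mM Bis-Tris pH 6.0 with 2.5 mM DTT and 0.005% Tween 20 | Read-out: Percent inhibition scaled to no-enzyme and uninhibited-enzyme controls, plate-pattern corrected | Signal: Fluorescence read at 480 nm ex / 540 nm em | Times: 20 min reaction, room temperature, in the dark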
Scp-1 conf = Scp-1 (human) inhibition, single-dose confirmed; shares compounds with Scp-1 inhibitor; recombinant SCP-1 catalytic domain, phosphate release, malachite green absorbance; inhibition, % at 20 µM; hit rate 61% among 2,500; AID 540281
MG interference = colorimetric interference in Scp-1 counter-screen; shares compounds with Scp-1 inhibitor; Colorimetric interference counterscreen, malachite green absorbance 630 nm; apparent inhibition (interference), % at 20 µM; 2,500 tested, under 10 active; AID 540313;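 note: compounds added after enzyme reaction finished so only phosphate colour detection is probed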
Scp-1 Tm shift = Scp-1 (human) binding by thermal shift | shares compounds with Scp-1 inhibitor | Recombinant SCP1, Sypro Orange thermal shift Tm | thermal shift relative to vanadate control, % at 40 µM | hit rate 25% among 1,500;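 active = substances whose mean melting-temperature shift, as a percentage of the reference inhibitor's shift, reaches about 5.3%, limit read from the data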
DNMT1 interf DR = counter-screen for DNMT1 inhibitors: spectral interference, dose response | shares compounds with DNMT1 inh | molecular beacon fluorescence | IC50, µM | 200 tested, under 10 active | AID 602382; call rule not given here
DNMT1 inh conf = DNMT1 inhibition confirmation, single concentration; DNMT1 molecular beacon HinP1I cleavage, fluorescence; inhibition, % at 10 µM; hit rate 8% among 2,300; shares compounds with DNMT1 inh; AID 602385;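 active = average inhibition of at least 30% in the single-concentration confirmation test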
Beacon interf = counter-screen for DNMT1 inhibitors: spectral interference; shares compounds with DNMT1 inh; hit rate 1% among 2,300; DNMT1 molecular beacon spectral interference counterscreen, fluorescence 485/520; activation (fluorescence interference), % at 10 µM;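 active = activation of at least 30% at 10 µM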;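 note: DNMT1 catalytic domain with a HinP1I cleavage step and a FAM/dabcyl DNA beacon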
Numbers stand for hits; - = inactive; . = not tested or not shown; ! = a repeat was not active.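 Rule for the calls, unless noted: active = inhibition of at least 30% at 20 µM; inactive = the rest.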

SMILES	LMPTP inh	Scp-1 inhibitor	SUMO1-SIM PPI	DNMT1 inh	STEP block	Scp-1 conf	MG interference	Scp-1 Tm shift	DNMT1 inh conf	Beacon interf	others
CCc1ccc([C@@H]2CC=C(C(=O)O)[C@H](c3cccc(Cl)c3)N2S(=O)(=O)c2ccc(C)cc2)cc1	-	-	-	-	-	.	.	.	.	.
OC(c1cc(F)cc(Cl)c1)c1ncc(-c2cccc(C(F)(F)F)c2)[nH]1 (configuration not stated)	-	.	-	-	-	.	.	.	.	.
C/C=C\C=C/C(=O)Nc1cccc(C2=NOC3(C2)C[C@H](C(N)=O)N(C(=O)CC)C3)c1 (some centres not stated)	-	-	-	-	-	.	.	.	.	.
COC(=O)c1sc(NC(=O)c2ccncc2)nc1C	-	-	-	-	-	.	.	.	.	.
O=C(NC1CCC(O)CC1)c1cc(-c2ccco2)nc2ccccc12 (configuration not stated)	-	50.7	-	57.4	-	56.5	-	-	-	-
CCOc1cc(/C=C(\C#N)C(=O)Nc2cccc(C(=O)O)c2)ccc1OCc1ccccc1Cl	-	-	-	-	-	.	.	.	.	.
O=C(COc1ccccc1Cl)NCc1ccco1	-	-	-	-	-	.	.	.	.	.
COCCN1C(=O)C(=O)/C(=C(/O)c2cccc(OC)c2)C1c1ccco1 (configuration not stated)	-	57	-	75	-	56	-	-	-	-
COc1ccc(C(CC(=O)N2CCCCC2)c2c(OC)cc(OC)c3c(-c4ccccc4)cc(=O)oc23)cc1 (configuration not stated)	-	79.0	-	102.2	-	64.8	-	-	-	-
CCOC(=O)C1(Cc2ccc(Cl)cc2)CCN(C(=O)c2cscn2)CC1	-	-	-	-	-	.	.	.	.	.
CCOC(=O)c1ccc(Cl)c(NC(=O)c2ccc(-c3ccccc3)cc2)c1	-	-	-	-	-	.	.	.	.	.
Cc1cc(-c2ccc(C(C)C)c(S(=O)(=O)N3CCN(c4ccccn4)CC3)c2)on1	-	-	-	-	-	.	.	.	.	.
O=C1NCCN1CCNS(=O)(=O)c1ccc2ccccc2c1	-	-	-	-	-	-	-	.	.	.
CC(=O)c1c(C)[nH]c(C(=O)OCC(=O)NCc2cccs2)c1C	-	-	-	-	-	.	.	.	.	.
N#C/C(=C/c1ccc(OC(=O)c2ccc(Br)s2)cc1)c1nc2ccccc2[nH]1	-	96	-	85	-	80	-	-	-	-
NS(=O)(=O)c1ccc(N2CCN(C(=O)C3COc4ccccc4O3)CC2)nc1 (configuration not stated)	-	-	-	-	-	.	.	.	.	.
CCOc1ccccc1C(=O)OCC(=O)Nc1cccc(S(=O)(=O)NC2=NCCCCC2)c1	-	-	-	-	-	.	.	.	.	.
CCOC(=O)C(C)N1C(=O)S/C(=C\c2ccc(-c3ccccc3C(=O)O)o2)C1=O (configuration not stated)	-	52	46	100	-	53	-	11	45	-	DNMT1 interf DR=-
CCOC(=O)C(Cc1ccccc1)C(=O)NCc1cccnc1 (configuration not stated)	-	-	-	-	-	.	.	.	.	.
O=C1NN(c2ccccc2)C(=O)/C1=C/c1ccc(Sc2ccc(Cl)cc2)o1	-	-	-	88	-	.	.	.	-	-
Cc1ccccc1NC(=O)CSc1ccsc1[N+](=O)[O-]	-	72	-	104	-	62	-	14	49	-	DNMT1 interf DR=-
N#Cc1nnn(-c2cc(Cl)cc(Cl)c2)c1N	-	-	-	-	-	.	.	.	.	.
CC(C)(C)c1ccc(OCCC(=O)NCCc2ccc(S(N)(=O)=O)cc2)cc1	-	-	-	-	-	.	.	.	.	.
COc1ccc(NC(=O)/C(C#N)=C\c2ccc(Br)o2)cc1	-	94	-	79	-	58	-	-	-	-
COC(=O)c1sc(NC(=O)/C=C/c2ccc(C)cc2)nc1C	-	-	-	-	-	.	.	.	.	.
SMILES	LMPTP inh	Scp-1 inhibitor	SUMO1-SIM PPI	DNMT1 inh	STEP block	Scp-1 conf	MG interference	Scp-1 Tm shift	DNMT1 inh conf	Beacon interf	others
O=C(COC(=O)C1CCN(S(=O)(=O)c2cc([N+](=O)[O-])ccc2Cl)CC1)Nc1ncc(Cl)cc1Cl	-	68	-	86	-	58	-	14	-	-
NC(=O)Cc1ccc(C(=O)CSc2nnc(-c3ccncc3)n2C2CC2)s1	57	79	-	78	-	82	-	7.0	-	-
O=C(O)C1CC(=O)N(c2ccc3c(c2)OCCO3)C1 (configuration not stated)	-	75	-	63	-	55	-	-	-	-
Cc1ccc2nc(/C(C#N)=C\c3ccc(Oc4ccc(C(F)(F)F)cc4[N+](=O)[O-])cc3)[nH]c2c1	-	97.2	-	81.2	-	87.1	-	5.6	-	-
Cc1ccc(NC(=O)c2ccc(Br)o2)cc1S(=O)(=O)N(C)C	-	-	-	-	-	.	.	.	.	.
O=CC(O)C1OC(=O)C(O)C1O (configuration not stated)	-	64	-	90	-	43	-	-	44	-	DNMT1 interf DR=-
O=C(CSc1nccc(=O)[nH]1)NCc1ccco1	-	93	-	77	-	69	-	-	-	-
Cc1cccc(C(=O)N=c2c(C#N)cc3c(=O)n4cccc(C)c4nc3n2Cc2ccco2)c1	-	85!	51!	51!	-	46	-	15	-	-
CCC(Oc1ccccc1)C(=O)Nc1nc2c(s1)C(=O)CC(C)(C)C2 (configuration not stated)	-	-	-	-	-	-	-	.	.	.
O=C(O)C1CC(c2ccc(F)cc2)=NO1 (configuration not stated)	-	52	-	86	-	34	-	-	-	-
CN1CCN(S(=O)(=O)c2ccc(C#N)cc2)C(c2ccccc2)C1 (configuration not stated)	-	-	-	-	-	.	.	.	.	.
O=C(CSc1nnc(Nc2ccccc2F)s1)NCc1ccco1	-	83	-	76	-	63	-	-	-	-
CCc1nnc(NC(=O)c2cc(-c3ccco3)nc3ccccc23)s1	-	65.5	50.9	92.0	-	44.7	-	8.5	-	-
Cc1cc(C)c(C)c(S(=O)(=O)N[C@@H](C)C(=O)OCc2cc(=O)n3cc(Br)ccc3n2)c1C	-	69	-	71	-	65	-	5.7	-	-
COc1ccc(C(CC(=O)N2CCCC(C)C2)c2c(OC)cc(OC)c3c(-c4ccccc4)cc(=O)oc23)cc1 (configuration not stated)	-	58.5	-	89.1	-	62.0	-	-	-	-

Screens: PubChem, Sanford-Burnham Center for Chemical Genomics
